System: MS2 coat protein
Assay: apparent Kd, MS2 coat protein; higher = weaker binding; RNA-MaP array; FMN 200 µM where present
Procedure, shortened: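 In 100 mM Tris-HCl pH 7.5, 80 mM KCl, 4 mM MgCl2, BSA, DTT, yeast tRNA and Tween-20, SNAP-549-labelled MS2 coat protein was titrated from 0.7 or 1.5 nM, doubling to 3 µM, over designs transcribed by stalled E. coli RNA polymerase on Illumina sequencing-chip clusters. This was done first without ligand, then with ligand held constant. After green signal was normalised to red-channel RNA signal and control-cluster median Fmax, the apparent Kd was taken as the median of filtered per-cluster binding-curve fits.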

[1] = designed as: OFF switch for flavin mononucleotide, no ligand
[2] = ligand present: flavin mononucleotide, designed as: OFF switch for flavin mononucleotide
[3] = designed as: ON switch for flavin mononucleotide, no ligand
[4] = ligand present: flavin mononucleotide, designed as: ON switch for flavin mononucleotide

| Sequence | apparent Kd [1] [nM] | apparent Kd [2] [nM] | apparent Kd [3] [nM] | apparent Kd [4] [nM] |
| --- | --- | --- | --- | --- |
| GUAUCGUGAGGAUAUCAUGAUUGACUUUUAUUUUGUCAGCGUGAGAAGGCACAUGAGGAUCACCCAUGUGAUUA | 22.6 | 50.5 |  |  |
| AGCUACACCCAGAAGGACAUGAGGAUCACCCAUGUAGGAUAUGGGAGACACAGUCCCAUGUAGAGAAAUUACGCUAGUGUAGCG |  |  | 102 | 46.5 |
| AAAUAAGUUGCAGGAUAUUAUUUUUGAUAAAUAUAAGAAGGGCAACAAACCUCACAUGAGGAUCACCCAUGUACCCAUGUAUCU | 65.5 | 30 |  |  |
| AAAAAGCGAGGAUAUACAUGAGGAUCACCCAUGUCAAACGGUAAGACCGCAGGAAACAGUAGAAGGCGCAAAAA | 64.3 | 89.6 |  |  |
| GGACGUCAGAUUAACAUGAGGAUCACCCAUGUCUUUUGACAUGAGGAUAUCGAUCCUAAUUGGAUCGAGAAGGCAUGGACGUCC |  |  | 1180 | 96.8 |
| GCUGCAUAGGCAGGAUAUGCAAGAAUUGAAAUAAAAUAUAAUAAAUGAACAUGAGGAUCACCCAUGUAGAAGGGCCUGUGCAGU | 20.8 | 21.4 |  |  |
| UGAUCCGUGUAGGAUAUCUGUUGGCCGCCGACUGGAGAAGGGCACACAUGAGGAUCACCCAUGUGUGGGCAUAA | 17.8 | 19.6 |  |  |
| AAUUAACAUGAGGAUCACCCAUGUGAGGAUAUGGUAUUACUUGGACAGCUAUGAUCUACCAGAAGGCACAUAUA | 28.7 | 49.4 |  |  |
| GUCGGAAACGACAAUGAUAGGACUGAGGAUAUACGUAAUAUUAUCCAUACAUGAGGAUCACCCAUGUAGAAGGCAGUCCUAUCU | 5.85 | 6.02 |  |  |
| UACAGACAUGAGGAUCACCCAUGUGAGGAUAUCGGUACCGAUGGCAUAAUCUGCUCGGCGAGAAGGCACAGUGU | 28 | 48.4 |  |  |
| AUAUACUUCCAGAAGGCACAUGAGGAUCACCCAUGUACGUCUGACAUCGUGUGAGGAUAUGGAGCACGAACGCUAAAGCGGGCA | 7.92 | 21.3 |  |  |
| GUAGCAUAAUCAGGAUAUUCAGCGAAUAGAUUGACAUGAGGAUCACCCAUGUGGCGAAAGCCUCGGGAGAAGGGAUAAUGCUAC |  |  | 399 | 76.8 |
| UUUCUCUGUGUGAGGAUAUACUUGUUUGGGUUUUUGUAGAAGGCACAUGAGGAUCACCCAUGUAUUUUGUCGUG | 34.4 | 55.6 |  |  |
| AAUUUACAUGAGGAUCACCCAUGUGAGGAUAUAUAUAUAUGCUUGUUAUUGCGUGUGUGUAGAAGGCGCGUGAU | 21.1 | 21 |  |  |
| AAAAGGCAUCGUGACAUGAGGAUCACCCAUGUGAUUUGCUCACAGGAUAUCAUGCUCACGGAGCCUGAGAAGGGUGAAAGCUAA |  |  | 28.7 | 54.7 |
| GUGGUACAUGAGGAUCACCCAUGUUAGGAUAUCGCGUGAGGUAAAACUUACACACACACGAGAAGGGACGUCUU | 45.9 | 41 |  |  |
| GUUUACGUAGAAGGAUAUACAUUUGACAUCCUGAUGCACGCAAUACUCACAUGAGGAUCACCCAUGUAGAAGGUCUGCGAAAGA | 15.5 | 24.8 |  |  |
| AUAAAACAUGAGGAUCACCCAUGUCAACAAAGUCGAGGAUAUGGGCAAAUAAAAUAAGAACCAGAAGGCGAAUUAU |  |  | 210 | 38.6 |
| CGGUGACAUGAGGAUCACCCAUGUUAGGAUAUACAAAAGCUCGCUCAAGGGCGGCGAAGUAGAAGGAGCGUGCC | 21.7 | 29.7 |  |  |
| AUGGGCUAGGAGAAGGGCUAGAGUGUGAUAUAUUUGCCCGCGAGCACAUGAGGAUCACCCAUGUAGCAGGAUAUCCAAGCCGGU | 7.43 | 18 |  |  |
| UAUCGGAGCAGAGGAUAUUACAUGAGGAUCACCCAUGUAUGAACCAAUAGCUGGAAACAGCAAUGUAAGAAGGCUGCUCCGACA | 11.9 | 163 |  |  |
| UGGUACAUCGGAGGAUAUCAUGUAGAUACAUGAGGAUCACCCAUGUCGUACGAGAGUACGGAGAUUGAGAAGGCCGAUGUACCU |  |  | 30.7 | 16.4 |
| UGAGCGACCACAGGAUAUACUUGAGAAGACCGAGUAGAAGGGUGGAAGAGCGUGCAGUGACAUGAGGAUCACCCAUGUGGUUGU |  |  | 107 | 98.4 |
| GUGCAAUGAGGAUAUACGUAGGUGAAAAUCUGUGUGCUCCUACAUGAGGAUCACCCAUGUAGAAGGCAUGUCAC | 17.1 | 28.2 |  |  |
| ACGCCAAUCGAGAAGGGCCCAUGUGCUACGUCGGCAGGAUAUCGACAUGAGGAUCACCCAUGUUGGCGAUCCUUUUUGGCUAAC | 147 | 212 |  |  |
| UGAUCUAUGUAGAAGGCCCAUAUCUAUAUUUAGGGAGGAUAUACAUGAGGAUCACCCAUGUAUAGAGCGAGUGGACUCGUCACC | 18.1 | 47.3 |  |  |
| UAUAUGUCAGGAUAUUAAUUAAGAUGGAAUUUAGUCUUAGUUGAGAAGGGACAUGAGGAUCACCCAUGUUCCUC | 19.7 | 159 |  |  |
| CUUAUGUGAGGAUAUGGUGUUGGUCACAGGAAAAAGAUUCUCCAGAAGGCACAUGAGGAUCACCCAUGUAGUGA | 89.4 | 71.2 |  |  |

| Sequence | apparent Kd [1] [nM] | apparent Kd [2] [nM] | apparent Kd [3] [nM] | apparent Kd [4] [nM] |
| --- | --- | --- | --- | --- |
| AAUGAAUAUAAAUUGUAUUUGUCGUAGGAUAUGGGUGACAUGAGGAUCACCCAUGUUGCAGACGACCAGAAGGGCGGCGGAUAU |  |  | 18 | 18.2 |
| AGUACGUCAGGAUAUCUGAUGUCUAACUUCGGUUAGACAUCAGAGAAGGGACAUGAGGAUCACCCAUGUACAAA | 41.8 | 36.9 |  |  |
| AACUGACAUGAGGAUCACCCAUGUCAGGAUAUGAUAUGUAAAAAAUAAAAAAUACUUAUCAGAAGGGACAUGGA | 22.7 | 41.3 |  |  |
| UGGAUCAAUACAGGAUAUGGUGACGCACAUGAGGAUCACCCAUGUCCGCAGCGUGCUAAGCACGCCCAGAAGGGUAUUGAUUCG |  |  | 722 | 69.4 |
| UUACUAUUGGAGAAGGCUCAAUAAUAUAUAAAGGGAGGAUAUCCAACAUGAGGAUCACCCAUGUUUCACCCAUAUGAGGAUCAC | 13.1 | 12.5 |  |  |
| CGCUACUGCCAGAAGGACAUGAGGAUCACCCAUGUAGGAUAUGGGUGUCGAGGACCAGUGUAGAGAAACUACGCUACAGUAGCG |  |  | 958 | 57.6 |
| GCGUAAUAGGUGUAGCUAGUCAUUCAAGAAGGGUGAAGAACAUGAGGAUCACCCAUGUGGUUUAUACAGGAUAUUGAUAUACGC |  |  | 363 | 90.4 |
| UCGUACAUUCGAGGAUAUCGGUGAUAAAUAAUACGAGAAGGCGAUUUUAGGCAUAACGCCUUAGACAUGAGGAUCACCCAUGUA |  |  | 68.1 | 55.1 |
| AAAAAGUCAGGAUAUCGGAAAAAAAAAAAAAAAAGGAGAAACGAGAAGGGACAUGAGGAUCACCCAUGUAAAAA | 51 | 46.7 |  |  |
| GGAAUAUUUACAGGAUAUCAUUUGUAAAUUCGAUGAGAAGGGUAGAUGUCUUACACGACUUGUUACAUGAGGAUCACCCAUGUU |  |  | 43.3 | 33.3 |
| GAGAGCCGCGAAGGAUAUACAUCCGUGACCGUCAACAUGAGGAUCACCCAUGUAGAAGGUCGCUGCCUCUUGACAACUGACAAG | 5.16 | 18.4 |  |  |
| AUUAAACAUGAGGAUCACCCAUGUCAACAAAGUCGAGGAUAUGGGCAAUUAAAAUAAGAACCAGAAGGCGAAUAAU |  |  | 340 | 35.4 |
| UUGGUAUUUGUAGGAUAUCUGUCGCCACCGUGUGGAGAAGGACGAACAUGAGGAUCACCCAUGUAUCAUGGUGUGGGCUUUGUU | 757 | 710 |  |  |
| CUAAAUCAUGUAGGAUAUGCGUGGCGAAGCUAUGCAGAAGGACAUGAGGAUCACCCAUGUCUAUCCGUCUGCGUACAGACGGAA | 25.1 | 186 |  |  |
| GUUAAACAUGAGGAUCACCCAUGUCAAUGUAGUCGAGGAUAUGGGCAGCUAUGAGGCGUACUAGAAGGCGAAGAGU |  |  | 361 | 178 |
| GUGCCUUGGGAGAAGGCCGAUAGCAAAGCUAUCGGAGGAUAUUCAUACCGGAAACGGACAUGAGGAUCACCCAUGUGGCACAAA |  |  | 1280 | 51.7 |
| UCUCGUUUCGCAGGAUAUGCUGGUCGGAAAUAAACCGGCCACAUGAGGAUCACCCAUGUGCCACAGCAGAAGGGUGACACUAGA |  |  | 527 | 53.9 |
| CAGCUACCCAGUAUGGGUAUUUUUACAGAAGGCCAGGUACAUGAGGAUCACCCAUGUUAAGUUAUGGAGGAUAUGUUAGUGUAU |  |  | 27.9 | 7.18 |
| CAUUAAUUCAUUAUAGUUAUUAUACAGGAUAUGUUACAUGAGGAUCACCCAUGUAUUCAUGGUAAACAGAAGGGUAAUACUCGU | 49.3 | 45.9 |  |  |
| UGGUACUAGGGAGGAUAUGGGAAGAUACAUGAGGAUCACCCAUGUUUAAGAAUGCCGAGAGGCAACUAGAAGGCCCUAGUUCCU |  |  | 390 | 19.5 |
| AUGAAAGUAACACAGGAUAUCGAGGAUACAACAUGAGGAUCACCCAUGUACAUACGAACGUAUAACGAGAAGGGUGGAUGAUCUUC |  |  | 244 | 639 |
| AACUUACAUGAGGAUCACCCAUGUGAGGAUAUAUAAAUAUAUAUGUUAUUGUAUGUUUGUAGAAGGCGCGUGAU | 52.2 | 51.2 |  |  |
| CUCAAACAUGAGGAUCACCCAUGUGUUGUCAUGGGAGGAUAUCUAAGUUCGUUGUAGUCGGGAGAAGGCCUAUGUC |  |  | 134 | 47.2 |
| GCAGGAAAACUUGGUACAUGAGGAUCACCCAUGUAAAGCGGCAGAAGGGCGAUGUUAUGUAUAACGCAGGAUAUGCAGCGGAAU |  |  | 46.4 | 18.1 |
| AAGGAGUUAGGAUAUGCUGCUCGUCACUUGCGUGAUGAGUAGCAGAAGGGACAUGAGGAUCACCCAUGUAAAAA | 45.3 | 21.2 |  |  |
| AGCAAGUUUACAUGAGGAUCACCCAUGUUUUUUAGGGUUAUCAGAAGGUACAUUUUGAGAUAGAGUAAGGAUAUGAUAUAUGCG |  |  | 169 | 55 |
| GGAUAGGACAGAGGAUAUACGUGCUAGAUAUACUAGCAAAAUUUCCUCACAUGAGGAUCACCCAUGUAGAAGGCUGUCCUAUCG | 15.6 | 399 |  |  |
